This note sets out measurements from PMC4368043 (ACS Chemical Neuroscience, 2014).

For one data set, the system named is SH-SY5Y cells. The experiment in a line: Cell viability assay, thapsigargin as stressor. The data set is classed as cell-based, human. The following applies: 7.5 μM thapsigargin; for EC50: read-out: SH-SY5Y EC50 ± SEM, cytoprotection, dose-response; for cytoprotective activity against thapsigargin-induced cell death (in words): SH-SY5Y cells. In short, it runs like this: (§1)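 Cells plated overnight at 37 °C, 5% CO2 in phenol red-free DMEM with 2% FBS (SH-SY5Y 4 × 10^4, H4 2.5 × 10^3 cells/well). Test compound in dose–response for 2 h, then thapsigargin 7.5 μM final for 18 h at 37 °C. Read by MTS absorbance at 490 nm. Viability % = background-subtracted (cell-free medium) relative to DMSO-only, no-thapsigargin wells. EC50 from dose–response curves. ≥3 repeats, mean ± SEM.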

The subject of a further data set is H4 cells. Kind of data set: Cell viability assay, thapsigargin as stressor. It counts as cell-based, human. The following applies: 7.5 μM thapsigargin; for EC50: read-out: H4 EC50 ± SEM, cytoprotection, dose-response; for cytoprotective activity against thapsigargin-induced cell death (in words): H4 cells. In short, it runs like this:
as §1

Data set [1] can be described thus: Microsomal stability assay. The data set is classed as in vitro ADME. The following applies: mouse, pooled mouse liver microsomes. In short, it runs like this:
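Pooled mouse liver microsomes (1 μg/μL protein) preincubated 10 min at 37 °C with test compound (4 μM final). Started with NADPH (2 mM final) and incubated 1 h at 37 °C with shaking. Zero-time and end samples quenched in 5:1 acetonitrile:water and centrifuged. Indomethacin added as internal standard. Quantified by triple-quadrupole LC-MS/MS in MRM mode; % remaining at 1 h.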

The nature of a further data set: Plasma stability assay. The following applies: male, C57BL/6, mouse. The data set is classed as in vitro ADME. Put shortly: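 Plasma from male C57BL/6 mice, diluted 1:1 with PBS and warmed to 37 °C. Test compound added to 1 μM final and incubated 3 h at 37 °C with shaking. Zero-time and end samples quenched in 5:1 acetonitrile:water and centrifuged. Indomethacin added as internal standard. Quantified by LC-MS/MS in MRM mode; % remaining at 3 h.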

Data set [2] concerns p38 MAPK. The experiment in a line: Immunoblotting of thapsigargin-induced phospho-p38 MAPK in H4 cells. The data set is classed as cell-based, human. The following applies: compound 25 μM and 5 μM 2 h, then 20 μM thapsigargin 1 h, immunoblot. Put shortly: (§2)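 H4 cells, 2.5 × 10^6 per 10 cm dish, grown overnight in phenol red-free DMEM with 2% FBS, then serum-starved 2 h. Test compound at 25 or 5 μM for 2 h, then thapsigargin 20 μM for 1 h. Lysed in RIPA buffer with protease and phosphatase inhibitors; protein measured by BCA. 50 μg run on 4–12% Bis-Tris SDS-PAGE and transferred to PVDF. Probed for phospho-p38, p38, phospho-JNK and JNK; HRP secondaries, ECL detection.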

A further data set has as its system JNK. Kind of data set: Immunoblotting of thapsigargin-induced phospho-JNK in H4 cells. The data set is classed as cell-based, human. The following applies: compound 25 μM and 5 μM 2 h, then 20 μM thapsigargin 1 h, immunoblot. Put shortly:
as §2

Data set [3] deals with p38 MAPK. The experiment in a line: Activity of p38 MAPK pathway, H4-CHOP-luciferase reporter cells. It counts as cell-based, human. In short, it runs like this:
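H4 cells stably carrying pFR-Luc and pFA-CHOP plasmids, 1000 cells/well, grown 24 h in 10% FBS DMEM, then switched to phenol red-free DMEM with 2% FBS. Test compound for 1 h at 37 °C (10 μM with thapsigargin or CDDO-IM; 20 μM with MG132; 50 μM with ionomycin). Read by Steady-Glo luminescence. RLU % = background-subtracted (compound-only wells) relative to inducer-only wells. ≥3 repeats, mean ± SEM, one-way ANOVA.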

Data set [4] has as its system panel of 46 receptors, ion channels, and transporters. The experiment in a line: NIMH PDSP off-target panel. The data set is classed as binding.

“Also recorded” adds a separate entry of the source.

On to `CC1(C)CC(=O)C2=C(C1)Nc1cc(C(F)(F)F)ccc1NC2c1ccc(N2CCCC2)cc1` (centres unmarked) [4ee, 3,3-Dimethyl-11-(4-(pyrrolidin-1-yl)phenyl)-7-(trifluoromethyl)-2,3,4,5,10,11-hexahydro-1H-dibenzo[b,e][1,4]diazepin-1-one], for which the EC50 in the data set on SH-SY5Y cells is 14 ± 0.18 µM; with H4 cells, 18.8 ± 2.77 µM. Also, the share remaining at 1 h, 4 μM in data set [1] worked out at 1.8 ± 0.4%. In addition, the fraction remaining at 3 h, 1 μM in the data set “Plasma stability assay” stood at 98.8 ± 3.7%.
Turning to `CC1(C)CC(=O)C2=C(C1)Nc1cc(C(F)(F)F)ccc1NC2c1ccc(N2CCCCC2)cc1` (centres unmarked) [4ff, 3,3-Dimethyl-11-(4-(piperidin-1-yl)phenyl)-7-(trifluoromethyl)-2,3,4,5,10,11-hexahydro-1H-dibenzo[b,e][1,4]diazepin-1-one], the EC50 was 16 ± 0.82 µM in the data set with SH-SY5Y cells and 19.5 ± 2.15 µM in the data set with H4 cells. Besides, the fraction remaining at 1 h, 4 μM in data set [1] came to 4.7 ± 1.7%. In the data set “Plasma stability assay”, this compound gave a share remaining at 3 h, 1 μM not below 100%.
Consider `CCN(CC)c1ccc(C2Nc3ccc(C(=O)c4ccccc4)cc3NC3=C2C(=O)CC(C)(C)C3)cc1` (centres unmarked) [4hh, 7-Benzoyl-11-(4-(diethylamino)phenyl)-3,3-dimethyl-2,3,4,5,10,11-hexahydro-1H-dibenzo[b,e][1,4]diazepin-1-one], for which the “cytoprotective activity against thapsigargin-induced cell death (in words)” value (“cytoprotective activity” below) in the data set with SH-SY5Y cells is recorded as “very strong cytoprotective activity”. This compound gave an amount remaining at 1 h, 4 μM in data set [1] of 7.9 ± 6.3%. The fraction remaining at 3 h, 1 μM in the data set “Plasma stability assay” is not below 100%. Also, the “p38 activity (phosphorylation) in response to thapsigargin” value in the data set on p38 MAPK [2] is on record as “significantly reduced”. Also, the “JNK activity (phosphorylation) in response to thapsigargin” value in the data set on JNK is “significantly reduced”. For the same compound, the “p38 activation initiated by CDDO-IM (CHOP-luciferase RLU)” value with p38 MAPK [3] (10 μM compound 1 h, CDDO-IM 600 nM 18 h) is recorded as “reduced p38 activation”. Further, the “p38 activation initiated by thapsigargin (CHOP-luciferase RLU)” value with p38 MAPK [3] (10 μM compound 1 h, thapsigargin 20 nM 18 h) is reported as “reduced p38 activation”. Besides, the “p38 activity stimulated by MG132 (CHOP-luciferase RLU)” value with p38 MAPK [3] (20 μM compound 1 h, MG132 740 nM 18 h) is on record as “had no effect”. In addition, the “p38 activation initiated by ionomycin (CHOP-luciferase RLU)” value with p38 MAPK [3] (50 μM compound 1 h, ionomycin 120 nM 18 h) was “reduced p38 activation”. In addition, in the data set with p38 MAPK [3] (H4-CHOP-luciferase reporter cells, inducers that disrupt calcium homeostasis), the “calcium regulator-induced p38 MAPK activation” value is given as “moderate inhibition; also recorded: inhibits”. For the same compound, the “off-target interactions in PDSP panel” value in data set [4] was “No significant off-target interactions were detected”.
Turning to `CC1(C)CC(=O)C2=C(C1)Nc1cc(C(=O)c3ccccc3)ccc1NC2c1ccc(N2CCCCC2)cc1` (centres unmarked) [4jj, 7-Benzoyl-3,3-dimethyl-11-(4-(piperidin-1-yl)phenyl)-2,3,4,5,10,11-hexahydro-1H-dibenzo[b,e][1,4]diazepin-1-one], the amount remaining at 1 h, 4 μM in data set [1] came to 12.9 ± 1.6%. The fraction remaining at 3 h, 1 μM in the data set “Plasma stability assay” was not below 100%.
For the compound `CC1(C)CC(=O)C2=C(C1)Nc1cc(C(=O)c3ccccc3)ccc1NC2c1ccc(O)cc1` (centres unmarked) [4ll, 7-Benzoyl-11-(4-hydroxyphenyl)-3,3-dimethyl-2,3,4,5,10,11-hexahydro-1H-dibenzo[b,e] [1,4]diazepin-1-one], the “cytoprotective activity” value in the data set on SH-SY5Y cells and with H4 cells was “devoid of cytoprotective activity” throughout.
`CC1(C)CC(=O)C2=C(C1)Nc1cc(C(=O)c3ccccc3)ccc1NC2c1ccsc1` (centres unmarked) [4mm, 7-Benzoyl-3,3-dimethyl-11-(thiophen-3-yl)-2,3,4,5,10,11-hexahydro-1H-dibenzo[b,e] [1,4]diazepin-1-one]: the “cytoprotective activity” value in the data set with SH-SY5Y cells was “devoid of cytoprotective activity; also recorded: does not”; in the data set with H4 cells, “devoid of cytoprotective activity”. In the data set on p38 MAPK [2], the “p38 activity (phosphorylation) in response to thapsigargin” value is reported as “had no effect”. The “JNK activity (phosphorylation) in response to thapsigargin” value with JNK is reported as “had no effect”.
Regarding `CN(C)c1ccc(C2Nc3ccc(Br)cc3NC3=C2C(=O)CC(C)(C)C3)cc1` (centres unmarked) [4s, 7-Bromo-11-(4-(dimethylamino)phenyl)-3,3-dimethyl-2,3,4,5,10,11-hexahydro-1H-dibenzo [b,e][1,4]diazepin-1-one], in the data set with H4 cells, the EC50 is 12.9 ± 0.92 µM.
As to `CC1(C)CC(=O)C2=C(C1)Nc1cc(Br)ccc1NC2c1ccc(N2CCCC2)cc1` (centres unmarked) [4t, 7-Bromo-3,3-dimethyl-11-(4-(pyrrolidin-1-yl)phenyl)-2,3,4,5,10,11-hexahydro-1H-dibenzo [b,e][1,4]diazepin-1-one], the EC50 with SH-SY5Y cells came out at 14.6 ± 1.61 µM. The compound also returned a fraction remaining at 1 h, 4 μM in data set [1] of 0.1 ± 0.1%. The compound also yielded a share remaining at 3 h, 1 μM in “Plasma stability assay” not below 100%.
As for `CCCCN(CCCC)c1ccc(C2Nc3ccc(Br)cc3NC3=C2C(=O)CC(C)(C)C3)cc1` (centres unmarked) [4w, 7-Bromo-11-(4-(dibutylamino)phenyl)-3,3-dimethyl-2,3,4,5,10,11-hexahydro-1H-dibenzo [b,e][1,4]diazepin-1-one], in the data set on SH-SY5Y cells, the “cytoprotective activity” value is “but not in SH-SY5Y cells”. Also, the EC50 with H4 cells turned out to be 13.1 ± 2.53 µM.
`CCN(CC)c1ccc(C2Nc3ccc(-c4ccccc4)cc3NC3=C2C(=O)CC(C)(C)C3)cc1` (centres unmarked) [4y, 11-(4-(Diethylamino)phenyl)-3,3-dimethyl-7-phenyl-2,3,4,5,10,11-hexahydro-1H-dibenzo [b,e][1,4]diazepin-1-one]: the amount remaining at 1 h, 4 μM in data set [1] was 1.8 ± 2.1%. Besides, the fraction remaining at 3 h, 1 μM in the data set “Plasma stability assay” was 97.9 ± 5.7%.
